Compound activity from PubChem.
In the library only some 4.3% were active in any assay of this set; here they are far more common.
UBC9 SUMO inh: blocks human SUMOylation mediated by UBC9 | P63279 | HTRF SUMOylation assay, SAE1/SAE2 + UBC9, in vitro | inhibition, % at 35 µM | 0.36% of 290,000 active | AID 2006; in the data active means inhibition above about 50%, passing the limit was not always enough
Target sequence (P63279 whole entry, looked up): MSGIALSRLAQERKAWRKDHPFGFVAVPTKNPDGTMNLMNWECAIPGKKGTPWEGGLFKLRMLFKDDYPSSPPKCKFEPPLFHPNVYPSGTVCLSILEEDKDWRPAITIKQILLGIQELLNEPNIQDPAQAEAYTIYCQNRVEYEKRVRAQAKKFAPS
RBBP9 inh: blocks human serine hydrolase RBBP9; O75884; recombinant RBBP9, FP-Rh probe fluorescence polarization; inhibition, % at 7.94 µM; 0.2% of 220,000 active; AID 1515;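 active means inhibition above the campaign mean of all tested compounds plus 3 SD, cut at about 14% in these data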
Target sequence (O75884 whole entry, looked up): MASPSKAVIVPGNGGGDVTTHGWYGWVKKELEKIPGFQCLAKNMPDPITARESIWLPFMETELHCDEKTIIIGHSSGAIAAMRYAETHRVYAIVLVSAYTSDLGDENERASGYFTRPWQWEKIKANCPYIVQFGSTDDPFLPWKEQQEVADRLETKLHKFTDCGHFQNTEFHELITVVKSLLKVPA
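Measured by: FP readout at 525/598 nm; material: recombinant human RBBP9; also added: Serine-hydrolase probe FP-Rh, 375 nM pre-mixing; medium: Tris buffer pH 8.0, NaCl, Pluronic; replication: one well per compound; doses: one concentration, 7.94 µM nominal, 0.794% DMSO; timing: preincubation 30 min plus labeling 45 min at 25 °C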
Rin1 Abl inh: inhibitors of human Rin1-Abl protein interaction; 0.4% of 360,000 active; P00519+Q13671; TR-FRET Rin1/Abl binding, biochemical; inhibition, % at 7.35 µM; in the data active means inhibition above about 5%, passing the limit was not always enough
PREPL inh: inhibitors of human prolyl oligopeptidase-like enzyme PREPL; inhibition, % at 5.96 µM; AID 2751; 0.68% of 320,000 active; recombinant PREPL, fluorescence polarization activity-based probe; in the data active means inhibition above about 43%
ALR H2O2 inh: blocks human ALR sulfhydryl oxidase activity; P55789; inhibition, % (concentration not given with the values); AID 485317; 3.8% of 290,000 active; purified ALR, DTT oxidation, H2O2 HRP-luminol luminescence;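 active means mean replicate inhibition above about 79%, with every replicate also reaching it, limit read from the data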
Target sequence (P55789 whole entry, looked up): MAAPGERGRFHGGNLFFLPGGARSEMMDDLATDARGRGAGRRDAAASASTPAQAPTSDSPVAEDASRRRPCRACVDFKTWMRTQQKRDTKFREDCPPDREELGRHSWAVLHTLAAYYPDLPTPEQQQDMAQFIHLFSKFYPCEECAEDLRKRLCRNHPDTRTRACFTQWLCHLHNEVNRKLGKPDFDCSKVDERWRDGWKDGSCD
UBC13 polyUb: human UBC13 polyubiquitination inhibition. P61088. inhibition, % at 20 µM. AID 485273. 0.47% of 330,000 active. UBC13 polyubiquitin chain formation, TR-FRET; in the data active means inhibition above about 45%, passing the limit was not always enough
Target sequence (P61088 whole entry, looked up): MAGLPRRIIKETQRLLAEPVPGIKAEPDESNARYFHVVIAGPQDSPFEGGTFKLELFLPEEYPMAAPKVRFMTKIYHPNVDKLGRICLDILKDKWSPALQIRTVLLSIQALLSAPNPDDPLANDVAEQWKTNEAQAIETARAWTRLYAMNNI
Each line names hits and unclear results; the compound was inactive in the other large screens.

Nc1[nH]c2cc([N+](=O)[O-])ccc2c1-c1ccccn1	ALR H2O2 inh 92 (no result: RBBP9 inh)
O=C(Cc1cccs1)N1CCCC(c2nc3c(nnn3Cc3ccccc3Cl)c(=O)[nH]2)C1 (stereo unspecified)	none
O=C(Nc1ccccc1)N(Cc1ccccc1)C1=NCCS1	ALR H2O2 inh 98.7
CN1CCN(S(=O)(=O)c2ccc(N3CCc4ccccc4C3)nc2)CC1	none
O=C(Nn1c(COc2ccccc2)nc2ccccc2c1=O)C(Cl)(Cl)Cl	ALR H2O2 inh 97 (no result: RBBP9 inh, PREPL inh)
CCCCCOC(=O)Cn1c(=O)oc2ccccc21	none
O=C(c1ccccc1)N1CCCc2ccccc21	none
CCOc1ccc(S(=O)(=O)Nc2nc3ccccc3nc2N2CCN(C)CC2)cc1	none
Cc1csc(NC(=O)c2oc3ccccc3c2C)n1	none (no result: UBC9 SUMO inh, RBBP9 inh)
COc1ccccc1-c1oc2ccccc2c1C#CC1(O)CCCCC1	none (no result: UBC9 SUMO inh, RBBP9 inh)
COC(=O)c1ccc(COc2ccc(/C=N/O)cc2)o1	ALR H2O2 inh 98
O=C(O)CCn1cc(/C=C/C(=O)c2ccc(Cl)cc2)c(-c2ccc(Br)cc2)n1	ALR H2O2 inh 97.5 (no result: UBC13 polyUb)
CCC1(C)N=C(N)Nc2nc3cc(C)c(C)cc3n21 (stereo unspecified)	ALR H2O2 inh 99.2
O=C(Nc1ccc(S(=O)(=O)N2CCOCC2)cc1)c1ccc(Cl)cc1Cl	none (no result: RBBP9 inh)
COc1ccc2nc(/C(C#N)=C\c3ccc(C(=O)O)cc3)[nH]c2c1	UBC9 SUMO inh 52.3
O=C(C1=C[C@H](c2ccccc2)C[C@H](OCCCCO)O1)N1CCN(Cc2ccc3c(c2)OCO3)CC1	none
COC(=O)c1ccc(NS(=O)(=O)c2ccc(S(=O)(=O)N3CCOCC3)cc2)cc1	none (no result: UBC9 SUMO inh, RBBP9 inh)
CCN1C(=O)c2cccc3c(NS(=O)(=O)c4ccc(NC(C)=O)cc4)ccc1c23	none
CN(C)CCCN1c2ccccc2Sc2ccc(C(F)(F)F)cc21	ALR H2O2 inh 98
Cc1ccc(Cn2nc(C)c(C(=O)NCC(c3cccs3)N3CCOCC3)c2Cl)cc1 (stereo unspecified)	none (no result: UBC9 SUMO inh, RBBP9 inh)
CCN(CCO)c1ccc(NC(=S)Nc2cccc(S(=O)(=O)N(C)C)c2)cc1	ALR H2O2 inh 99
O=C(c1cc(-c2ccc(Cl)cc2)on1)N1CCCCCC1	none (no result: RBBP9 inh)
CC(C)CN1CC(COCc2ccccc2)Oc2ccccc2S1(=O)=O (stereo unspecified)	none (no result: UBC9 SUMO inh, RBBP9 inh, PREPL inh, ALR H2O2 inh, UBC13 polyUb)
O=C(O)COc1ccccc1-c1nc(-c2ccccc2)c(-c2ccccc2)[nH]1	ALR H2O2 inh 97.7 (no result: RBBP9 inh)
OC(CN1CCNCC1)Cn1ccc2ccccc21 (stereo unspecified)	PREPL inh 60 (no result: RBBP9 inh, Rin1 Abl inh)
COC(=O)c1c(NS(C)(=O)=O)sc2c1CCCC2	none
CCN(CC)CCn1c2c(c(SCC(=O)Nc3ccc4c(c3)OCCO4)nc1=O)CCC2	none (no result: UBC9 SUMO inh, RBBP9 inh)
CC(O)(c1cccc(F)c1)c1nc(-c2ccc(S(C)(=O)=O)cc2)cs1 (stereo unspecified)	none (no result: UBC9 SUMO inh, RBBP9 inh, PREPL inh, ALR H2O2 inh, UBC13 polyUb)
N#CC1=C(SCC(=O)Nc2cccc3cccnc23)NC(=O)C(C#N)C12CCCCC2 (stereo unspecified)	none
Cc1c(NC(=O)/C(C#N)=C/c2ccc(-c3ccc(Cl)c(Cl)c3)o2)c(=O)n(-c2ccccc2)n1C	none (no result: ALR H2O2 inh)
Cc1cc(C(=O)N/N=C/c2cc(Br)cc(Br)c2OC(=O)c2ccccc2)n[nH]1	none (no result: Rin1 Abl inh)
O=C1CCCc2c1[nH]c1ccccc21	none
CCN(CC)C(=O)C1=C(C)N(Cc2ccc(C(C)(C)C)cc2)C(=O)C(CC(=O)NCC2CCCCC2)C1 (stereo unspecified)	none (no result: UBC9 SUMO inh, RBBP9 inh, PREPL inh, ALR H2O2 inh, UBC13 polyUb)
CC(=O)Nc1ccc(NC(=O)C(C)OC(=O)CCCOc2ccc(Cl)cc2C)cc1 (stereo unspecified)	none (no result: UBC9 SUMO inh, RBBP9 inh)
COc1ccc(NC(=O)CSc2nc(=O)n(CCN(C)C)c3c2CCCC3)cc1OC	none (no result: UBC9 SUMO inh, RBBP9 inh)
Cc1oc(-c2ccccc2Cl)nc1CS(=O)(=O)CC(=O)N1CCOCC1	ALR H2O2 inh 98.1 (no result: RBBP9 inh)
CCN(CC)c1ccc2ccc(=O)oc2c1	ALR H2O2 inh 98
O=C(c1ccc(=O)oc1)N1CCCc2ccccc21	ALR H2O2 inh 88.8
Cc1cc(-c2n[nH]c(=S)n2/N=C/c2ccc(Br)s2)n[nH]1	ALR H2O2 inh 97
CCN(CCO)Cc1cc(=O)oc2cc3c(cc12)CCC3	ALR H2O2 inh 87
Cc1cc(C#Cc2c(-c3ccccc3)n(C)c3ccccc23)ccc1F	none (no result: RBBP9 inh)
CCOc1cc(/C=N/NC(=O)c2ccccc2-n2cccc2)ccc1O	ALR H2O2 inh 98.8 (no result: UBC9 SUMO inh, RBBP9 inh)
COc1ccc(S(=O)(=O)Cc2ccc(C(=O)N3CCN(c4cccc(C)c4)C(C)C3)o2)cc1 (stereo unspecified)	ALR H2O2 inh 94
Cc1c(F)cccc1NC(=O)c1ccc2c(c1)CCN2S(C)(=O)=O	none (no result: RBBP9 inh, ALR H2O2 inh)
O=C(NC(=S)NC(=O)c1ccccc1F)c1ccccc1F	ALR H2O2 inh 89
COc1ccc(-c2cc(C(=O)NC3=NCCS3)c3ccccc3n2)cc1OC	ALR H2O2 inh 98
CCOC(=O)c1c(C)n(O)c2ccc(Cl)cc2c1=O	none
CC(NS(C)(=O)=O)C(c1cccs1)N1CCN(C)CC1 (stereo unspecified)	none
CCN1C(=O)/C(=C2/C=CC=CN2C)SC1=S	ALR H2O2 inh 99
O=C(CSCc1cc(=O)n2ccsc2n1)Nc1ccccc1	ALR H2O2 inh 98.9 (no result: UBC9 SUMO inh, RBBP9 inh)
C(/CCc1ccccc1)=N\Nc1nc2ccccc2[nH]1	ALR H2O2 inh 98
CCOc1cc(/C=C/C(=O)OCC(=O)NC2CCS(=O)(=O)C2)ccc1OCc1ccccc1 (stereo unspecified)	none
C/C(CC(=O)Nc1ccc(Cl)cc1)=N\NC(=O)C(=O)N1CCCCC1	none
O=C(O)C1=CC(=C(c2ccc(O)c(C(=O)O)c2)c2ccc(O)c(C(=O)O)c2)C=CC1=O	PREPL inh 80, ALR H2O2 inh 97 (no result: UBC9 SUMO inh, RBBP9 inh, Rin1 Abl inh, UBC13 polyUb)
Oc1ccc(C[C@@H]2CNCCN2CC2(c3ccccc3)CC2)cc1	none (no result: UBC9 SUMO inh, RBBP9 inh)
Cc1ccc(C(=O)CSc2n[nH]c(-c3ccco3)n2)cc1C	ALR H2O2 inh 97
CCNC(=O)c1cc2c(c(-c3cccc(-c4cccc(C(=O)N(C)C)c4)c3)n1)[C@@H](CCO)N(S(=O)C(C)(C)C)C2 (stereo partly specified)	none (no result: UBC9 SUMO inh, RBBP9 inh, PREPL inh, ALR H2O2 inh, UBC13 polyUb)
C=CCn1c(-c2cccnc2)n[nH]c1=S	none
Cc1nnc(SCC(=O)Nc2ccc3c(c2)OCO3)n(N)c1=O	ALR H2O2 inh 94
CCOc1ccc(C(c2c(O)nc(SC)n(C)c2=O)c2c(O)nc(SC)n(C)c2=O)cc1	ALR H2O2 inh 98
Cc1[nH]c2ccccc2c1C(=O)C(C)OC(=O)c1ccc(NC(=O)CC#N)cc1 (stereo unspecified)	ALR H2O2 inh 100 (no result: UBC9 SUMO inh, RBBP9 inh)
OC(COC1CCCCC1)CN1CCN(c2ccccc2)CC1 (stereo unspecified)	ALR H2O2 inh 92
CCC(C)[C@H](NS(=O)(=O)c1ccc(C)cc1)C(=O)N1CCC(C(=O)N2CCC(C(N)=O)CC2)CC1 (stereo partly specified)	none (no result: RBBP9 inh)
c1ccc(C(c2ccccc2)c2ccn[nH]2)cc1	none (no result: RBBP9 inh)
